Screens from PubChem BioAssay.
A selection: hits, their analogues and other compounds. The true share with any hit is near 2.2%.
GRK2 inh = inhibitors of human GRK2 displacing RNA aptamer. P25098. bead flow cytometry, FAM-aptamer displacement from GRK2. inhibition of aptamer binding, % at 10 µM. 0.59% of 330,000 active;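 active = inhibition of aptamer binding above 40%, roughly 3 SD of noise, on plates passing a quality check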;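 note: median bead fluorescence of bound FAM aptamer so fluorescent compounds give negative values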
core dimer inh = blocks dimerization of HCV core protein. AID 1899. 0.33% of 300,000 active. TR-FRET GST/Flag-core106 dimerization, 1536-well. inhibition, % at 5 µM;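 active = inhibition above the mean of all tested compounds plus 3 SD, set per screening campaign, cut at about 45% in these data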
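Assay system: GST-tagged and Flag-tagged HCV core protein residues 1-106 / Times: compound-protein-antibody incubation 4 h at 22.5 °C / Signal: time-resolved FRET, ex 340 nm, em 617 and 671 nm / Evaluation: % inhibition based on acceptor/donor emission ratio / Benchmarks: wells lacking GST-core106 and wells with excess unlabelled core106 / Repeats: singlicate, one well per compound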
GPR7 antag = blocks human GPR7 receptor signaling | P48145 | GPR7-expressing cells, fluorescence antagonist assay | inhibition, % at 4.4 µM | 1.1% of 290,000 active | AID 1861; in the data active = inhibition above about 16%, passing the limit was not always enough;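 note: cells stimulated with the agonist NPW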
FID counter = counter-screen for HCV NS3 helicase inhibitors: DNA intercalator displacement | DNA fluorescent intercalator displacement, fluorescence | inhibition, % at 7.9 µM | 0.17% of 290,000 active; in the data active = inhibition above about 37%;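 note: higher means more ethidium bromide displaced from hairpin DNA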
DAGLB inh = diacylglycerol lipase beta (human) inhibition; 0.059% of 340,000 active; inhibition, % at 5.17 µM; AID 504411; Q8NCG7; HEK293T DAGLB membrane lysate, EnzChek fluorogenic substrate; in the data active = inhibition above about 34%
Target sequence (Q8NCG7 whole entry, looked up): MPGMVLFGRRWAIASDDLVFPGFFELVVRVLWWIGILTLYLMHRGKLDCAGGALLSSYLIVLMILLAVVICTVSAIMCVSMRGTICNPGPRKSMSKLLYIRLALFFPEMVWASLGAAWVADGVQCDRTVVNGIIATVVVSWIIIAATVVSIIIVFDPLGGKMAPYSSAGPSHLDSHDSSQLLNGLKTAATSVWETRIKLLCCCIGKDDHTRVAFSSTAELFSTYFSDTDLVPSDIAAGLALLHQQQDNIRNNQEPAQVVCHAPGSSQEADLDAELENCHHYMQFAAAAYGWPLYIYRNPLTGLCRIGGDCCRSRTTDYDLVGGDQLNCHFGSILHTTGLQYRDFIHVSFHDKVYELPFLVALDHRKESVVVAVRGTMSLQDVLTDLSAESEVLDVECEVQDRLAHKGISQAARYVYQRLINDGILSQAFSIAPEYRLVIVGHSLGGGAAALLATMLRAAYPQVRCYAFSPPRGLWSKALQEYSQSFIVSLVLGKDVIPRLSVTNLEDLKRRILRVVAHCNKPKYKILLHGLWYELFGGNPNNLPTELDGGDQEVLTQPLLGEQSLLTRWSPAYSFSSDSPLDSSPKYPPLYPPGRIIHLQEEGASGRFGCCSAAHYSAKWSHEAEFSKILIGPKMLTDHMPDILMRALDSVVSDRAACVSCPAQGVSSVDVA
HCV NS3 hel inh = HCV NS3 helicase inhibition; NS3 helicase DNA unwinding, Cy5 molecular beacon fluorescence; inhibition, % at 10.9 µM; 0.56% of 290,000 active;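 active = inhibition above the mean of all tested compounds plus 3 SD, set per campaign, cut at about 35% in these data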
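System: Hepatitis C virus NS3 helicase domain fragment enzyme | Reagent: Annealed dual-labelled DNA beacon duplex, ATP-started | Compound dosing: 10.9 µM single point, 0.8% DMSO | Incubation: 1 h reaction at 25 °C, ATP-initiated | Technique: Cy5 fluorescence | Evaluation: Percent inhibition from t60/t0 fluorescence ratio | Benchmarks: Low DMSO, high thioflavine S at 110 µM | Replication: Singlicate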
GRK2 CP1 = human GRK2 inhibition confirmation, cherry pick 1; 4% of 2,000 active; shares compounds with GRK2 inh; bead-bound GRK2, FAM-aptamer displacement, flow cytometry; aptamer displacement, % at 10 µM; AID 504451;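 active = aptamer displacement above 40%, near three times the noise of non-fluorescent compounds, on plates passing quality checks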;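 note: negative values mostly reflect intrinsic compound fluorescence rather than true enhancement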
Aptamer quench 1 = counter-screen for GRK2 aptamer inhibitors: fluorescent aptamer quenchers; Fluorescent RNA aptamer beads, quenching, flow cytometry; stronger effect = higher value; 110 tested, under 10 active; shares compounds with GRK2 inh; fluorescence change (kMESF span), kMESF (test concentration not listed);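 active = compounds whose bead fluorescence drops by more than 37 kMESF across the dose range, marking them as dye quenchers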
Aptamer quench SP = quenches fluorescent RNA aptamer, GRK2 hit artifact; shares compounds with GRK2 inh; Carboxyfluorescein RNA aptamer on beads, flow cytometry quenching; stronger effect = lower value; fluorescence response (% of DMSO), % at 10 µM; 2,000 tested, under 10 active;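 active = compounds that quench the bead-bound fluorescent RNA probe, cutting fluorescence to under half of the solvent control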;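 note: counterscreen run without GRK2 so only probe quenching by compound is measured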
GRK2 CP2 = human GRK2 inhibition confirmation, cherry pick 2 | shares compounds with GRK2 inh | bead-bound GRK2, FAM-aptamer displacement, flow cytometry | inhibition of aptamer binding, % at 10 µM | 360 tested, under 10 active | AID 504782;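 active = inhibition of aptamer binding above 40%, about triple the noise seen with nonglowing compounds, on plates passing quality control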;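 note: negative values mostly come from compounds that fluoresce themselves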
Aptamer quench3 = counter-screen for GRK2 aptamer inhibitors: fluorescent aptamer quenchers; Streptavidin beads, FAM-RNA aptamer fluorescence quenching, flow cytometry; change in fluorescence (kMESF span), kMESF (no concentration beside the values); shares compounds with GRK2 inh; 25 tested, under 10 active;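 active = compounds quenching the bead-bound labeled aptamer, with fluorescence dropping by more than 37 kMESF over the dose range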
FAM quench SP = aptamer fluorescence quenching in GRK2 counter-screen. AID 588494. 360 tested, under 10 active. fluorescence response vs DMSO, % at 10 µM. shares compounds with GRK2 inh. carboxyfluorescein RNA aptamer beads, flow cytometry quenching; stronger effect = lower value;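 active = response vs DMSO under 50%, meaning signal dropped by over half, treated as fluorescence quencher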;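 note: labelled aptamer on streptavidin beads without GRK2 as a quench counter-screen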
Each line names hits and unclear results; the compound was inactive in the other large screens (follow-up assays come after a bar, where shown).

COC(=O)Nc1nc2c(C)cccc2s1	none
COc1ccc(C2c3ccc(O)cc3Oc3ncn4nc(-c5ccco5)nc4c32)cc1OC (centres undefined)	GRK2 inh 57 | GRK2 CP1 inactive | Aptamer quench SP inactive
COCCn1nnnc1C(c1ccccn1)N1CCN(c2cc(Cl)ccc2C)CC1 (centres undefined)	GRK2 inh 97.0 | GRK2 CP1 inactive | Aptamer quench SP inactive
O=C(O)CCC(=O)Nc1ccccc1Oc1ccccc1	none
CCN=C1S/C(=C\c2ccc(-c3cccc(C(=O)O)c3)o2)C(=O)N1CC	none | GRK2 CP1 inactive | Aptamer quench SP inactive
Cc1cc(NC(=O)c2ccccc2C)n(-c2cccc(F)c2)n1	GRK2 inh 100 | GRK2 CP1 inactive | Aptamer quench SP inactive
CCNC(=S)Nc1ccc(Cc2nc3ccccc3[nH]2)cc1	none
Cc1ccsc1C(=O)OCC(=O)c1cc(C)n(C)c1C	GRK2 inh 46.0 (no result: core dimer inh, GPR7 antag, FID counter, HCV NS3 hel inh) | GRK2 CP2 inactive | FAM quench SP inconclusive
Oc1ccc(/C=C/c2ccc3cccc(O)c3n2)cc1Br	GRK2 inh 47 | GRK2 CP1 inactive | Aptamer quench SP inactive
COc1ccccc1CNC(=O)C(=O)NCC1OCCN1S(=O)(=O)c1ccc2c(c1)OCCO2 (centres undefined)	GRK2 inh 41.0 | GRK2 CP1 inactive | Aptamer quench SP inactive
N#C/C(=C\c1ccc(O)c(O)c1)C(=O)c1ccc(O)c(O)c1	GRK2 inh 54 (no result: GPR7 antag, FID counter, HCV NS3 hel inh) | GRK2 CP1 inactive | Aptamer quench SP inactive
C[C@H](CO)N1C[C@H](C)[C@@H](CN(C)C(=O)NC2CCCCC2)Oc2c(cccc2N(C)C)C1=O	none (no result: core dimer inh, GPR7 antag, FID counter, HCV NS3 hel inh)
COc1ccc(-c2csc3nc(C(C)(C)C)oc(=O)c23)cc1OC	none
O=C(CN1C(=O)NC2(CCCCC2)C1=O)N1CCN(S(=O)(=O)c2ccc(F)c(F)c2F)CC1	none (no result: GRK2 inh, core dimer inh, GPR7 antag, FID counter, HCV NS3 hel inh)
COc1ccc(-c2nc(C#N)c(NCCN(C)C)o2)cc1	GRK2 inh 49 | GRK2 CP1 inactive | Aptamer quench SP inactive
COc1ccc(NC(=O)C2CCCN(S(=O)(=O)c3ccc4c(c3)CCCN4C(C)=O)C2)cc1Cl (centres undefined)	none
CC(C)NC(=O)NC(=O)CSc1nnc(COc2ccccc2Cl)o1	GRK2 inh 71 | GRK2 CP1 inactive | Aptamer quench SP inactive
COc1cc(-c2nnc(SCC(=O)Nc3ccc(C(=O)O)cc3)o2)cc(OC)c1OC	none (no result: core dimer inh, GPR7 antag, FID counter, HCV NS3 hel inh)
CCOc1ccc(N(C)S(=O)(=O)c2cc(-c3cc(C)no3)ccc2CC)cc1	none
CC1(c2nc3ccccc3cc2C#N)OCCO1	none (no result: GRK2 inh, core dimer inh, GPR7 antag, FID counter, HCV NS3 hel inh)
O=C(O)C(Cc1ccccc1)N1C(=O)/C(=C/c2ccccc2)SC1=S (centres undefined)	none
Cc1ccc(S(=O)(=O)NCCNC(=O)c2ccc(C)nc2)cc1	none
COc1cc2c(cc1OC)C(C)N(C(=O)c1cccs1)CC2 (centres undefined)	GRK2 inh 81.0 | GRK2 CP1 inactive | Aptamer quench SP inactive
CCOC(=O)c1ccc(N2C(=O)CC(Sc3nc(C)cc(C)n3)C2=O)cc1 (centres undefined)	none (no result: core dimer inh)
CCCN1CCc2nc(SCC(=O)Nc3ccc(C)c(Cl)c3)[nH]c(=O)c2C1	none
O=C(O)C1CCCCC1C(=O)Nc1cccc(Br)c1 (centres undefined)	GRK2 inh 86 (no result: GPR7 antag, FID counter, HCV NS3 hel inh) | GRK2 CP1 93 | Aptamer quench 1 inactive | Aptamer quench SP inactive
O=Cc1ccc(OCC(=O)Nc2ccccc2-c2ccccc2)cc1	GRK2 inh 61.0 | GRK2 CP1 inactive | Aptamer quench SP inactive
COc1ccc(-c2csc3nc(-c4ccc(C)cc4)oc(=O)c23)cc1OC	GRK2 inh 79, core dimer inh 50 | GRK2 CP2 65 | Aptamer quench3 inactive | FAM quench SP inactive
CCC1Sc2ccc(S(=O)(=O)CCC(=O)N3CCc4ccccc43)cc2NC1=O (centres undefined)	GRK2 inh 57.0 | GRK2 CP1 inactive | Aptamer quench SP inactive | GRK2 CP2 inactive | FAM quench SP inactive
OCCC1CN(Cc2cccc3c2OCO3)CCN1C1CCCCC1 (centres undefined)	GRK2 inh 99.0 | GRK2 CP1 inactive | Aptamer quench SP inactive
O=C(CCC1CCN(Cc2ccc(C#CCCO)cc2)CC1)NC1CC1	none
S=C(N=Nc1ccccc1)NNc1ccccc1	GRK2 inh 42.0 | GRK2 CP1 inactive | Aptamer quench SP inactive
COCCN(C(=O)c1cc(S(=O)(=O)N2CCCCC2)ccc1Cl)c1c(N)n(CC(C)C)c(=O)[nH]c1=O	none (no result: GRK2 inh, core dimer inh, GPR7 antag, FID counter, HCV NS3 hel inh)
CC(OC(=O)c1cnc2ccccc2n1)c1ccccc1Cl (centres undefined)	none
N/C(=N\OC(=O)C1CCCCC1)c1ccccn1	GRK2 inh 83.0 | GRK2 CP1 inactive | Aptamer quench SP inactive
COc1cc(C2/C(=C(\O)c3ccc4c(c3)OCCO4)C(=O)C(=O)N2Cc2ccco2)ccc1O (centres undefined)	none
O=[N+]([O-])c1ccc(N/N=C/C=C/c2ccco2)cc1	none (no result: GPR7 antag, FID counter, HCV NS3 hel inh)
COc1cccc(CN2CCN(Cc3cccc(Oc4ccccc4)c3)CC2)c1OC	none
COc1ccc(C(c2c(C)n(C)n(-c3ccccc3)c2=O)c2c(C)n(C)n(-c3ccccc3)c2=O)c(OC)c1OC	none
CN(C)c1ccc(/C=C/c2nc3ccccc3c(=O)n2-c2ccc(C(=O)O)cc2)cc1	none | GRK2 CP1 inactive | Aptamer quench SP inactive
CCOC(=O)C(Cc1c[nH]c2ccccc12)NC(=O)c1ccccc1Br (centres undefined)	none
CC(=O)Nc1nc2c(ccc3ccccc32)s1	none | GRK2 CP2 inactive | FAM quench SP inactive
COCCOC(=O)C1=C(C)N=C2SCCC(=O)N2C1c1cccs1 (centres undefined)	GRK2 inh 81 | GRK2 CP1 inactive | Aptamer quench SP inactive
NC(CCCCCP(=O)(c1ccccc1)c1ccccc1)C(=O)O (centres undefined)	GRK2 inh 87.0 (no result: DAGLB inh) | GRK2 CP1 inactive | Aptamer quench SP inactive
CCC[N+](CC#CCO)(CC#Cc1ccccc1)CCC	none
CCOC(=O)c1cc(-c2ccc(Cl)cc2)nc2c1c(C)nn2CCC#N	none
